Key:
[1] = tested on: transgenic tomato leaf cells overexpressing GFP; assay: Transfection of Cy3-labeled pBI221/CPP complexes after spraying; assay type: in vivo, Solanum lycopersicum; details: as Cy3-labeled pBI221/CPP complex, N/P ratio = 2.0; 2 h post spraying; n = 15 ROIs
[2] = tested on: Arabidopsis thaliana leaf upper epidermal and palisade mesophyll cells; assay: Cell penetration and translocation of TAMRA-labeled CPPs after spraying; assay type: in vivo; details: 0.1 μg/mL sprayed; 30, 90, 150 min post spraying; CLSM, n = 8 ROIs
[3] = tested on: epidermal cells of tomato leaves; assay: Translocation of TAMRA-labeled CPPs after spraying; assay type: in vivo, Solanum lycopersicum; details: compared among BP100, dR9, KH9, KAibA; 30, 90, 150 min; 10 ROIs
How it was run: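 Tomato (cv. Micro-Tom) grown in soil with vermiculite at 25 °C, 16/8 h light/dark, 80 μmol photons m–2 s–1, 50% RH for 5–8 weeks; plants with 5–6 expanded leaves. Leaves were water-washed and dried 3–4 h, then sprayed with TAMRA-labeled peptides and lidded. Before imaging, leaves were rinsed 5 × 1 mL water. TAMRA fluorescence intensity was read by confocal microscopy, ex/em 555/580 nm.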

[4] = tested on: soybean leaf epidermal and palisade mesophyll cells; assay: Translocation of TAMRA-labeled CPPs after spraying; assay type: in vivo, Glycine max; details: cv. Enrei; 30, 90, 150 min post spraying; CLSM, 6 ROIs

Q: With “KHKHKHKHKHKHKHKHKHKKLFKKILKYL [KH9-BP100]” as the substance, how does the “transfection efficiency of plasmid DNA molecules after spraying” value [1] read?
A: higher transfection efficiency

Q: Which “penetration efficiency into the palisade mesophyll” value [2] does the source give for d-(RRRRRRRRR) [TAMRA-labeled dR9] here?
A: higher penetration efficiency into the palisade mesophyll than the other CPPs

Q: And the “translocation efficiency in epidermal cells of tomato leaves” value [3]?
A: greatest translocation efficiency

Q: How did the “translocation efficiency into the palisade mesophyll of soybean leaves” value [4] turn out when (Lys(Aib)Ala)5 [TAMRA-labeled KAibA] was run?
A: higher translocation efficiency into the palisade mesophyll than the other CPPs
